This excerpt belongs to a sample that is enriched for hits.
DTT redox prof: compounds producing H2O2 with reducing agent – biochemical, NIH compound library profiling, artefact control for MLSCN library redox annotation, primary screen. DTT-dependent redox cycling H2O2, phenol red/HRP absorbance; 100% = 100 µM peroxide control, 0% = buffer. activation, % at 10 µM. hit rate 0.03% among 200,000. AID 878;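 active means activation of at least 50% relative to the plate's high and low controls in the primary single-dose screen; inactive means activation below 50%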;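 further: compound incubated with DTT at 0.8 mM final as the reducing agent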
T cruzi inh: T. cruzi replication inhibition | T. cruzi beta-gal in NIH3T3, luminescence, 90 h | inhibition, % (test concentration not listed) | hit rate 1.4% among 300,000 | AID 1885;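 active means mean inhibition across valid replicates above about 55%, limit read from the data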;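 further: signal also drops with host cell toxicity which is not excluded here; 0% = plate median of DMSO wells and 100% = zero luminescence signal; higher percent means less beta-gal luminescence so fewer parasites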
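assay system = mouse NIH/3T3 fibroblasts infected with β-gal-expressing T. cruzi Tulahuen C4 | input = 5,000 NIH/3T3 host cells per well | buffer or medium = DMEM plus 2% FBS | timing = 3 h host attachment, then at least 90 h co-culture | measured by = GalScreen luminescence, 60 min | evaluation = luminescence reflecting intracellular parasite burden, expressed as percent inhibition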
MPTP inh: inhibitors of mitochondrial permeability transition pore | isolated mouse mitochondria, Ca2+ swelling absorbance, 30 min | inhibition, % at 10 µM | hit rate 1.4% among 360,000 | AID 602449;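 active means inhibition of 50% or more, scaled per plate between neutral and stimulator controls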;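 further: 0% = DMSO wells given calcium and 100% = 1 mM EGTA wells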
Lmaj promast: reduces viability of Leishmania major promastigotes; hit rate 9% among 200,000; resazurin fluorescence viability; inhibition, % at 10 µM; in the data active means inhibition above about 50%;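 further: promastigotes grown with compound for 44 hours at 28 °C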
Hep lipid drop: hepatic lipid droplet formation modulation; hit rate 0.4% among 240,000; inhibition, % at 6.5 µM; AML12 mouse hepatocytes, oleate lipid droplets, BODIPY imaging;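 active means lipid droplet intensity inhibited by at least 50%, with more than 500 cells counted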
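material = mouse AML12 hepatocyte cell line, fixed after treatment | also added = 100 µM oleic acid challenge | doses = compound at 6.5 µM only | schedule = overnight exposure | technique = Image-based BODIPY and DAPI two-channel analysis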
Active calls of the source: *; / = no result given.

SMILES | DTT redox prof | T cruzi inh | MPTP inh | Lmaj promast | Hep lipid drop
CCNC(=S)N(CCc1c(C)[nH]c2ccc(Cl)cc12)Cc1ccco1 | -3 | 72* | 2 | 43 | -48
Cc1ccc(-c2nc(NCCCO)c3ccccc3n2)cc1 | / | 24 | 0 | / | 6
Cc1cccc(C)c1OCc1cc(C(=O)NCC2CC2)no1 | / | 6 | 1 | / | -12
CCc1ccc2nc(N=C(N)N)nc(C)c2c1 | -1 | 31 | 1 | 96* | 2
Oc1ccc(CN2CCC(Cc3ccccc3)CC2)c2cccnc12 | 1 | 50 | / | 101* | -8
CCN(CC)CCNc1ncnc2c1[nH]c1ccc(OC)cc12 | 0 | 7 | / | 25 | /
CCOc1ccc(S(=O)(=O)N2CCC(C(=O)NC3CC3)CC2)cc1Cl | / | 2 | -3 | / | 2
CCSCc1nnc(SCC(=O)Nc2ccc(OC)cc2)n1C | 0 | -5 | 1 | 1 | /
O=C1SCCN1N=Cc1ccc([N+](=O)[O-])o1 | / | / | -2 | / | /
Cc1ccc(NC(=S)NCC23C=CC(O2)C2C(=O)N(c4ccc(C)cc4)C(=O)C23)cc1 (stereo unspecified) | 0 | -5 | 2 | 92* | 6
COc1c(Cl)cc(Cl)cc1CNCc1ccccc1 | 0 | 9 | -1 | -3 | -1
CCNCc1ccc(OCc2ccccc2F)c(OC)c1 | 0 | 31 | 1 | 81* | -3
COCCN(C(=O)Nc1ccccc1)C(C)c1cccnc1 (stereo unspecified) | -3 | -1 | 1 | 9 | /
CC(SC1=NCCN1S(=O)(=O)c1ccccc1)c1ccccc1 (stereo unspecified) | / | 8 | 1 | / | -18
CCOC(=O)c1oc2ccc(CNCCO)c(Cl)c2c1C | 0 | 10 | 2 | 97* | /
Cc1ccc(CNCCCn2cnc3c(OCc4ccccc4)ncnc32)o1 | / | / | -1 | / | /
O=C(N/N=C\c1ccc(-c2ccc([N+](=O)[O-])cc2)o1)c1ccc2c(c1)OCO2 | 1 | 33 | 3 | -2 | -2
COc1cc2nc(SCc3c(C)noc3C)n(CCC3=CCCCC3)c(=O)c2cc1OC | 2 | 4 | 0 | 62* | /
C=CCN(C(=O)CCC(=O)Nc1cc(C)on1)C(C(=O)NC1CCCC1)c1ccc(OC)cc1OC (stereo unspecified) | / | 3 | -1 | / | -24
CC(C)NC(=O)C1CCN(C2CCN(Cc3nc4ccccc4s3)CC2)CC1 | -1 | 20 | -2 | 86* | 1
Cn1c(=O)oc2cc(S(=O)(=O)NCCC(=O)N3CC=C(c4ccccc4)CC3)ccc21 | 0 | -11 | 5 | 6 | /
COc1cccc(Cn2c(C(C)n3c(-c4cnccn4)nc4ccccc43)nc3ccccc32)c1 (stereo unspecified) | / | / | 2 | / | /
Cn1c(-c2ccccc2)c(/C=N/NC(=O)c2cccnc2)c2ccccc21 | 0 | 9 | 0 | 62* | -2
COc1ccc(CN(C(=O)Cc2c[nH]c3ccccc23)C(C(=O)NC2CCCCC2)c2ccc(C)o2)cc1 (stereo unspecified) | -1 | 36 | 10 | 69* | 45
COc1[nH]c2ccc(F)cc2c1C(=O)OCC1CCN(CCNS(C)(=O)=O)CC1 | / | -2 | -2 | / | /
SMILES | DTT redox prof | T cruzi inh | MPTP inh | Lmaj promast | Hep lipid drop
O=C1CCC/C1=c1\s/c(=C\c2cccnc2)c(=O)n1-c1ccccc1 | -1 | 23 | -1 | 55* | /
O=C(c1ccccc1)c1cccc(NC(=O)c2ccc(Br)o2)c1 | 0 | 38 | -1 | 97* | -3
CC(=O)Sc1nc(-c2ccccc2)[nH]c1S(=O)(=O)c1ccc(C)cc1 | -1 | -7 | / | -7 | 0
CC(C)CNC(=O)c1cccc(NC(=O)c2ccc3c(c2)C(=O)N(C)C3=O)c1 | / | -4 | 0 | / | -10
C=CCC1(NC(C)c2ccccc2)CCCCC1 (stereo unspecified) | 0 | -8 | 0 | 57* | -1
O=C(CCNS(=O)(=O)c1ccc(Br)cc1)NCCc1ccc(Cl)cc1 | / | 39 | -2 | / | -8
COc1ccc(CCNc2nc(N3CCCCC3)nc(N3CCCCC3)n2)cc1OC | 0 | 42 | 4 | 95* | -8
COc1cc(C(=O)Nc2ccc3nc(N4CCN(C)CC4)cc(C)c3c2)cc(OC)c1OC | / | 30 | 1 | / | 0

Assay outcomes deposited in PubChem by several laboratories.
